Source: ChEMBL document CHEMBL4425131, “Convergent Synthesis of Novel Muramyl Dipeptide Analogues: Inhibition of Porphyromonas gingivalis-Induced Pro-inflammatory Effects by High Doses of Muramyl Dipeptide” (J Med Chem, 2016)
Activity calls are given as the source filed them. The rule behind the calls is not given here.

Assays:
[1] = system: RAW264.7; assay: Downregulation of Porphyromonas gingivalis-induced NOD2 mRNA expression in wild type mouse RAW264.7 cells at 100 ug/ml after 3 hrs by RT-PCR analysis; type: functional, cell-based
Procedure, shortened: (§1)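 Macrophages in RPMI 1640 with 10% FBS, 37 °C, 5% CO2, left untreated, given P. gingivalis alone or test agent alone as controls, or co-treated with P. gingivalis plus 10, 100 or 200 µg/ml for 3 h. Total RNA analysed by real-time RT-PCR (SYBR Green) for NFkB, RIP2 or NOD2, normalized to GAPDH; mean ± S.E.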

[2] = system: RAW264.7; assay: Upregulation of A20 protein expression in wild type mouse RAW264.7 cells after 3 hrs by Western blot analysis; type: functional, cell-based
Procedure, shortened: (§2)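 Macrophages left untreated, given a scrambled (SC) peptide as negative control, or treated with low (10 µg/ml) or high (100 µg/ml) MDP for 3 h. Whole-cell and nuclear protein fractions prepared with Hepes pH 7.9 buffers and probed by Western blot for A20, AP1, MyD88 or NFκB. Triplicate assays.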

[3] = system: RAW264.7; assay: Downregulation of Porphyromonas gingivalis-induced NFkappaB mRNA expression in wild type mouse RAW264.7 cells at 100 ug/ml after 3 hrs by RT-PCR analysis; type: functional, cell-based; procedure, shortened: as §1
[4] = system: RAW264.7; assay: Upregulation of AP1 protein expression in wild type mouse RAW264.7 cells after 3 hrs by Western blot analysis; type: functional, cell-based; procedure, shortened: as §2
[5] = system: RAW264.7; assay: Downregulation of Porphyromonas gingivalis-induced TNF-alpha protein expression in wild type mouse RAW264.7 cells at 10 to 200 ug/ml after 3 hrs by ELISA; type: functional, cell-based
Procedure, shortened: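 Macrophages left untreated, given P. gingivalis alone or test agent alone as controls, or co-treated with P. gingivalis plus 10, 100 or 200 µg/ml for 3 h. TNF-α in culture supernatant measured by ELISA kit; mean ± S.E.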

[6] = system: RAW264.7; assay: Downregulation of Porphyromonas gingivalis-induced RIP2 mRNA expression in wild type mouse RAW264.7 cells at 100 ug/ml after 3 hrs by RT-PCR analysis; type: functional, cell-based; procedure, shortened: as §1
[7] = system: Mus musculus; assay: Antiinflammatory activity in wild type C57BL/6 mouse assessed as reduction of Porphyromonas gingivalis-induced septic shock at 2 to 8 mg/kg, ip; type: functional, organism-based
[8] = system: RAW264.7; assay: Upregulation of A20 promoter DNA level in wild type mouse RAW264.7 cells at 100 ug/ml after 3 hrs by ChIP assay; type: functional, cell-based
Procedure, shortened: (§3)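 RAW264.7 cells treated with low (10 µg/ml) or high (100 µg/ml) MDP for 3 h, or transfected overnight with 1 µg AP1 cDNA as comparator. 10 µg nuclear extract from cross-linked cells immunoprecipitated with 1 µg anti-AP1 antibody or normal mouse IgG at 4 °C for 4 h; A20 promoter and GAPDH fragments amplified by PCR from input and IPs. Triplicates.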

[9] = Toxicity in Porphyromonas gingivalis-induced wild type C57BL/6 mouse septic shock model assessed as mortality at 2 mg/kg, ip; type: organism-based; conditions: in vivo
Procedure, shortened: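 Mice were 8–10-week-old WT C57BL/6, kept specific pathogen-free. They received a single i.p. co-injection of P. gingivalis (1 × 10^8/kg) plus MDP at 2 mg/kg (50 µg/mouse). Controls were DMSO alone or P. gingivalis alone. Animals were watched continuously for endotoxic response for 2 h after injection; n = 3 per group.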

[10] = system: RAW264.7; assay: Effect on Porphyromonas gingivalis-induced NOD2 mRNA level in wild type mouse RAW264.7 cells at 100 ug/ml after 3 hrs by RT-PCR analysis relative to control; type: functional
Procedure, shortened: (§4)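 Macrophages left untreated (negative control), given P. gingivalis alone (positive control), or co-treated with P. gingivalis plus low (10 µg/ml) or high (100 µg/ml) MDP for 3 h. Total mRNA analysed by real-time RT-PCR for NOD2, RIP2 or A20, normalized to GAPDH. NOD2/RIP2 expressed relative to P. gingivalis alone (100%); A20 relative to the low-dose treatment (100%). Triplicates, mean ± SEM.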

[11] = system: RAW264.7; assay: Effect on AP1 protein level in wild type mouse RAW264.7 cells at 100 ug/ml after 3 hrs by Western blot analysis relative to SC peptide; type: functional; procedure, shortened: as §2
[12] = system: RAW264.7; assay: Upregulation of Porphyromonas gingivalis-induced p21 protein level in wild type mouse RAW264.7 cells at 10 to 1000 ug/ml after 3 hrs by Western blot analysis; type: functional, cell-based
Procedure, shortened: (§5)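 Macrophages treated with MDP at 0, 10, 100 or 1,000 µg/ml, alone or together with P. gingivalis, for 3 h. Total protein probed by Western blot for p21 or p53, with actin as loading control. Triplicate assays.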

[13] = system: RAW264.7; assay: Effect on A20 mRNA level in wild type mouse RAW264.7 cells at 100 ug/ml after 3 hrs by RT-PCR analysis relative to control; type: functional; procedure, shortened: as §4
[14] = system: RAW264.7; assay: Effect on MyD88 protein level in wild type mouse RAW264.7 cells at 10 ug/ml after 3 hrs by Western blot analysis relative to SC peptide; type: functional; procedure, shortened: as §2
[15] = system: Peritoneal macrophage; assay: Effect on Porphyromonas gingivalis-induced TNFalpha expression in wild type mouse primary peritoneal macrophages at 100 ug/ml after 3 hrs by ELISA relative to control; type: functional
Procedure, shortened: (§6)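 Primary peritoneal macrophages from C57BL/6 mice cultured in RPMI 1640 with 10% FBS. Cells left untreated, given 10, 100 or 1,000 µg/ml MDP alone, given P. gingivalis alone, or co-treated with P. gingivalis plus 10, 100 or 1,000 µg/ml MDP for 3 h. TNF-α in conditioned medium measured by ELISA; mean ± S.E.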

[16] = Cytotoxicity against wild type mouse RAW264.7 cells assessed as survival rate at 10 ug/ml measured for 24 hrs by trypan blue assay relative to control; type: cell-based; conditions: wild type RAW264.7 cells, read-out: Survival
Procedure, shortened: (§7)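 WT mouse macrophages in RPMI 1640 with 10% FBS (37 °C, 5% CO2) were exposed to MDP for 0, 2, 4, 8, 12, 16, 18 or 24 h, then harvested with trypsin. Viability was counted by Trypan blue exclusion and expressed relative to 0 µg/ml MDP at 24 h (set as 100%). Done in triplicate; mean ± S.E.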

[17] = system: Mus musculus; assay: Antiinflammatory activity in wild type C57BL/6 mouse assessed as reduction of Porphyromonas gingivalis-induced septic shock at 8 mg/kg, ip; type: functional, organism-based
[18] = system: RAW264.7; assay: Effect on AP1 protein level in wild type mouse RAW264.7 cells at 10 ug/ml after 3 hrs by Western blot analysis relative to SC peptide; type: functional; procedure, shortened: as §2
[19] = Cytotoxicity against wild type mouse RAW264.7 cells assessed as survival rate at 100 ug/ml measured for 24 hrs by trypan blue assay relative to control; type: cell-based; conditions: wild type RAW264.7 cells, read-out: Survival; procedure, shortened: as §7
[20] = Cytotoxicity against wild type mouse RAW264.7 cells assessed as survival rate at 1 mg/ml measured for 24 hrs by trypan blue assay relative to control; type: cell-based; conditions: wild type RAW264.7 cells, read-out: Survival; procedure, shortened: as §7
[21] = system: RAW264.7; assay: Effect on A20 mRNA level in wild type mouse RAW264.7 cells at 10 ug/ml after 3 hrs by RT-PCR analysis relative to control; type: functional; procedure, shortened: as §4
[22] = system: RAW264.7; assay: Effect on Porphyromonas gingivalis-induced NOD2 mRNA level in wild type mouse RAW264.7 cells at 10 ug/ml after 3 hrs by RT-PCR analysis relative to control; type: functional; procedure, shortened: as §4
[23] = system: RAW264.7; assay: Upregulation of A20 promoter DNA level in wild type mouse RAW264.7 cells at 10 ug/ml after 3 hrs by ChIP assay; type: functional, cell-based; procedure, shortened: as §3
[24] = system: Peritoneal macrophage; assay: Effect on Porphyromonas gingivalis-induced TNFalpha expression in wild type mouse primary peritoneal macrophages at 1 mg/ml after 3 hrs by ELISA relative to control; type: functional; procedure, shortened: as §6
[25] = system: RAW264.7; assay: Upregulation of A20 mRNA level in wild type mouse RAW264.7 cells at 100 ug/ml after 3 hrs by RT-PCR analysis relative to control; type: functional; procedure, shortened: as §4
[26] = system: RAW264.7; assay: Effect on A20 protein level in wild type mouse RAW264.7 cells at 10 ug/ml after 3 hrs by Western blot analysis relative to SC peptide; type: functional; procedure, shortened: as §2
[27] = system: RAW264.7; assay: Effect on A20 protein level in wild type mouse RAW264.7 cells at 100 ug/ml after 3 hrs by Western blot analysis relative to SC peptide; type: functional; procedure, shortened: as §2
[28] = system: RAW264.7; assay: Effect on NFkappaB protein level in wild type mouse RAW264.7 cells at 100 ug/ml after 3 hrs by Western blot analysis relative to SC peptide; type: functional; procedure, shortened: as §2
[29] = system: RAW264.7; assay: Effect on MyD88 protein level in wild type mouse RAW264.7 cells at 100 ug/ml after 3 hrs by Western blot analysis relative to SC peptide; type: functional; procedure, shortened: as §2
[30] = system: Peritoneal macrophage; assay: Effect on Porphyromonas gingivalis-induced TNFalpha expression in wild type mouse primary peritoneal macrophages at 10 ug/ml after 3 hrs by ELISA relative to control; type: functional; procedure, shortened: as §6
[31] = system: RAW264.7; assay: Effect on NFkappaB protein level in wild type mouse RAW264.7 cells at 10 ug/ml after 3 hrs by Western blot analysis relative to SC peptide; type: functional; procedure, shortened: as §2
[32] = system: RAW264.7; assay: Effect on Porphyromonas gingivalis-induced RIP2 mRNA level in wild type mouse RAW264.7 cells at 10 ug/ml after 3 hrs by RT-PCR analysis relative to control; type: functional; procedure, shortened: as §4
[33] = system: RAW264.7; assay: Effect on Porphyromonas gingivalis-induced RIP2 mRNA level in wild type mouse RAW264.7 cells at 100 ug/ml after 3 hrs by RT-PCR analysis relative to control; type: functional; procedure, shortened: as §4
[34] = system: RAW264.7; assay: Upregulation of Porphyromonas gingivalis-induced p53 protein level in wild type mouse RAW264.7 cells at 10 to 1000 ug/ml after 3 hrs by Western blot analysis; type: functional, cell-based; procedure, shortened: as §5

CC(=O)N[C@H]1[C@@H](OCc2ccccc2)O[C@@H]2COC(C)(C)O[C@H]2[C@@H]1O[C@H](C)C(=O)N[C@@H](C)C(=O)N[C@H](CCC(=O)OCc1ccccc1)C(N)=O
Activity [1]: Active
Activity [2]: Active
Activity [3]: Active
Activity [4]: Active
Activity [5]: Active
Activity [6]: Active
Activity [7]: Active

CC(=O)N[C@H]1C(O)O[C@H](CO)[C@@H](O)[C@@H]1O[C@H](C)C(=O)N[C@@H](C)C(=O)N[C@H](CCC(=O)O)C(N)=O (some centres not stated) [MURAMYL DIPEPTIDE]
Activity [8]: Active
Activity [9]: Toxic
Activity [10]: 95%
Activity [11]: 282%
Activity [12]: inactive
Activity [2]: Active
Activity [13]: 565%
Activity [14]: 274%
Activity [4]: Active
Activity [5]: Active
Activity [15]: 84%
viability at 24 h, 10 ug/ml [16]: 92%
Activity [17]: Active
Activity [18]: 135%
viability at 24 h, 100 ug/ml [19]: 89%
viability at 24 h, 1 mg/ml [20]: 88%
Activity [21]: 117%
Activity [22]: 136%
Activity [23]: inactive
Activity [24]: 62%
fold change (FC) [25]: 5.6
Activity [26]: 106%
Activity [27]: 236%
Activity [28]: 142%
Activity [29]: 144%
Activity [30]: 129%
Activity [31]: 388%
Activity [32]: 103%
Activity [33]: 104%
Activity [34]: inactive
